Measurements pooled from the literature.
Protocols differ between the studies behind these lines.
Target: 5-hydroxytryptamine receptor 1A (HTR1A, Homo sapiens, UniProt P08908)
Sequence (P08908 1-422, as in one of the studies): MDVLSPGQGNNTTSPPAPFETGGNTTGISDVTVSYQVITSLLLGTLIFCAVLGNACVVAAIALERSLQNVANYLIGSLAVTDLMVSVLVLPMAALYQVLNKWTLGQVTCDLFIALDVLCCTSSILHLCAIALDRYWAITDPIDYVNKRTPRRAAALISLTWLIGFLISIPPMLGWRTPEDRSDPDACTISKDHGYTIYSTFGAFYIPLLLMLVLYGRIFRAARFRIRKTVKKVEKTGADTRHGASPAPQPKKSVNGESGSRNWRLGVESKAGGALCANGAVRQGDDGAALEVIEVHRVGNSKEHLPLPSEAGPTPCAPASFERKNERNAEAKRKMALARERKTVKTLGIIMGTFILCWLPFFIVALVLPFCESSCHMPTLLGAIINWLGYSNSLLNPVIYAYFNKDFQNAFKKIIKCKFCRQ

Structure (SMILES)	observed	mode	method	concentration	endpoint	result
c1ccc(N2CCN(Cc3nc4ccccc4[nH]3)CC2)nc1	ligand displacement	–	radioligand	10 µM	inhibition	37.9%
Oc1cccc(Nc2nc(-c3ccc(F)cc3F)cs2)c1	ligand displacement	–	radioligand	10 µM	inhibition	31.5%
CC1=C(C#N)C(c2ccc3c(c2)c(NC(=O)c2ccccc2C)nn3C)C(C#N)=C(C)N1	ligand displacement	–	radioligand	10 µM	inhibition	8.55%
O=C(CCCN1CCCN(c2ccc(Cl)cc2)CC1)c1ccc(F)cc1	cAMP	agonist	luciferase	–	Emax	4.4%
O=C(Nc1ccc(S(=O)(=O)N2CCC(Cl)CC2)cc1)c1ccc([N+](=O)[O-])o1	ligand displacement	–	radioligand	10 µM	inhibition	4%
N#Cc1cc(Cn2c(N3CCCC3)nc3ccccc32)ccc1F	ligand displacement	–	–	10 µM	inhibition	-8.04%
CN([C@@H]1CCc2c(CC(=O)O)c3ccccc3n2C1)S(=O)(=O)c1ccc(F)cc1	ligand displacement	–	radioligand	10 µM	inhibition	15.5%
CCCNc1nc2ccccc2n1Cc1ccc(Cl)cc1	ligand displacement	–	–	10 µM	inhibition	0.33%
CCCCCCOc1c(OC)cc2c3c1-c1cc4c(cc1CC3N(C)CC2c1ccccc1)OCO4 (stereo not shown)	ligand displacement	–	radioligand	10 µM	inhibition	-13.5%
CCN(CC)c1ccc(C2Nc3ccc(C(=O)c4ccccc4)cc3NC3=C2C(=O)CC(C)(C)C3)cc1 (stereo not shown)	ligand displacement	–	radioligand	10 µM	inhibition	22%
COc1cc2c3c(c1OC)-c1cc4c(cc1CC3N(C)CC2c1ccccc1)OCO4 (stereo not shown)	ligand displacement	–	radioligand	10 µM	inhibition	< 50%
O=C1N=C(N2CCCCN2)S/C1=C\c1ccc(F)cc1O	ligand displacement	–	radioligand	10 µM	inhibition	20%
CN1CCN(CCCOc2ccc(=O)n(-c3ccc(Cl)c(Cl)c3)n2)CC1	ligand displacement	–	–	1 µM	inhibition	20.6%
CCN(Cc1ccccc1C(F)(F)F)C(=O)C1CCN(S(=O)(=O)c2ccc3[nH]ncc3c2)CC1	ligand displacement	–	radioligand	10 µM	inhibition	0%
COc1ccc(-n2nc(OCCCN3CCCCC3)ccc2=O)cc1	ligand displacement	–	–	1 µM	inhibition	18.5%
COc1cc(NC(C)=O)c(Cl)cc1C(=O)Nc1nccs1	ligand displacement	–	radioligand	10 µM	inhibition	23.8%
